MrgX1 antag: antagonists of human MrgX1 receptor; MRGX1-HEK293 calcium flux, Fluo-4, BAM8-22 antagonism; stronger effect = lower value; B-score at 10 µM; 310,000 compounds, 1.3% hits; Q96LB2;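 active = calcium-response B-score plate-corrected more than 3 library SD below zero, starting fluorescence within 5 deviations, no agonist response on first addition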;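 note: peak minus trough fluorescence over baseline after final BAM8-22 challenge near maximal dose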
Target sequence (Q96LB2 whole entry, looked up): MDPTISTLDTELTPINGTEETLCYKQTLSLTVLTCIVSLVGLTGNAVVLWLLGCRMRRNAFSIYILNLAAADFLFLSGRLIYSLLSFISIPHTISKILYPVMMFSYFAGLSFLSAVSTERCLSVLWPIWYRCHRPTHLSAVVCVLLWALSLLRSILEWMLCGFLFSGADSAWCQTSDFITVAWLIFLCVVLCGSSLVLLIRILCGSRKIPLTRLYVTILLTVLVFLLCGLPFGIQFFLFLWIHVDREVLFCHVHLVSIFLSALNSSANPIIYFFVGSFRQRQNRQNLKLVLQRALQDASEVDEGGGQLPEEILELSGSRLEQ
MrgX1 PAM: human MrgX1 positive allosteric modulation, primary screen; Q96LB2; MrgX1-HEK293, Fluo-4 calcium flux, FDSS; stronger effect = higher value; B-score at 10 µM; 310,000 compounds, 0.63% hits; AID 588675;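 active = plate-corrected calcium response at least 3 library SD above typical, normal starting fluorescence, not activating the receptor alone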;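 note: compound read alongside a low EC10 to EC30 dose of BAM8-22 agonist; peak minus trough fluorescence over baseline measured at the second addition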
RGS4 block: human RGS4 inhibition; HEK293 M3R/RGS4 inducible, Fluo-4 calcium flux; stronger effect = higher value; triggered by carbachol at its EC20; P49798; 310,000 compounds, 0.45% hits; B-score at 10 µM;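 active = B-score, a plate-corrected calcium signal, over three deviations above library mean, with baseline fluorescence within five deviations of library mean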;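 note: RGS4 expression induced by doxycycline in cells with stable M3 receptor; B-score is computed from the integrated fluorescence ratio over baseline after carbachol; higher B-score means a larger calcium signal and so more RGS4 inhibition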
RGS4 act: RGS4 potentiation or activation; 310,000 compounds, 0.92% hits; HEK293 M3R/inducible RGS4, carbachol calcium flux Fluo4; stronger effect = lower value; B-score at 10 µM;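 active = B-score of the integrated calcium signal more than 4 SD below the library mean, with starting fluorescence not abnormally high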;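 note: negative B-score means reduced calcium response which marks RGS4 activation or potentiation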
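Material: Inducible-RGS4 HEK293 cells carrying M3 receptor; also added: carbachol at ECmax as muscarinic agonist stimulus; incubation: compound preincubation 20 min at room temperature before agonist; signal: Fluo4-AM (2 µM) calcium-flux fluorescence, kinetic read; measure: integrated calcium ratio converted to B score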
MrgX1 agonist: agonists of human MrgX1 receptor. Q96LB2. MrgX1-HEK293 cells, Fluo-4 calcium fluorescence, agonist mode; stronger effect = higher value. B-score at 10 µM. 310,000 compounds, 0.44% hits;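 active = calcium response B-score plate-corrected fluorescence ratio at least 3 library SD, with starting fluorescence B-score inside 5 SD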
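Test system: Stable human MrgX1 HEK293 cell line | Schedule: Overnight plating before 1 h dye loading | Read-out basis: Baseline-normalised fluorescence change ratio, B-scored | Detection: Kinetic calcium dye fluorescence, Fluo-4 NW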
PHOSPHO1 block: PHOSPHO1 (human) inhibition. Q8TCT1. inhibition, % at 13.3 µM. AID 1565. recombinant PHOSPHO1, absorbance phosphatase assay. 290,000 compounds, 1.1% hits; in the data active = inhibition above about 60%
Target sequence (Q8TCT1 whole entry, looked up): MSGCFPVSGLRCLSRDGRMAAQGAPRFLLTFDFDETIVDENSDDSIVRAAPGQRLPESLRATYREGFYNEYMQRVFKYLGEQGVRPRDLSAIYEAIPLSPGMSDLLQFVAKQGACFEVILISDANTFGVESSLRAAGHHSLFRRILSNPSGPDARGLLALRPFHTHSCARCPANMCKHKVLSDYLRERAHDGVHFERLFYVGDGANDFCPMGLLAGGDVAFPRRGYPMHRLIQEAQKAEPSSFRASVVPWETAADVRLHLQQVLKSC
MrgX1 antag conf: human MrgX1 receptor antagonism, re-confirmation screen; shares compounds with MrgX1 antag; MrgX1-HEK293, BAM8-22 calcium flux, Fluo-4; stronger effect = lower value; remaining BAM8-22 calcium response % of control (stronger effect = lower value), % at 10 µM; 2,300 compounds, 19% hits;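 active = remaining agonist calcium response no higher than 100% minus 3 SD of agonist-only control wells, with starting fluorescence near control levels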;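 note: agonist BAM8-22 given at a near maximal EC90 to ECmax level; peak minus minimum fluorescence divided by baseline after agonist addition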
HEK293 Ca flux: counter-screen for MrgX1 antagonists: effect in parental HEK293 cells | shares compounds with MrgX1 antag | Fluo-4 calcium fluorescence, FDSS | fluorescence ratio F(max-min)/F0 at 10 µM | 4,000 compounds, 2% hits | AID 624111;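 active = duplicate-averaged calcium fluorescence ratio at least three times the standard deviation of buffer wells, a nonspecific response in parental cells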
HEK293 Ca counter: counter-screen for MrgX1 allosteric activators: effect in parental HEK293 cells; shares compounds with MrgX1 antag; parental HEK293 calcium flux, Fluo-4 fluorescence ratio; stronger effect = higher value; fluorescence ratio F(max-min)/F0 at 10 µM; 4,000 compounds, 0.4% hits; AID 624114;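 active = calcium fluorescence ratio, averaged over duplicates, at least 3 SD of the buffer-well ratio, meaning a nonspecific response in receptor-free cells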;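 note: untransfected parental HEK293 lacking MrgX1 used as counterscreen for MrgX1 allosteric activators; fluorescence change taken during the second addition on a kinetic imager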
HEK293 Ca cntr2: activity in parental HEK293 cells lacking MrgX1 receptor; shares compounds with MrgX1 antag; Fluo-4 calcium fluorescence (FDSS); stronger effect = higher value; fluorescence ratio F(max-min)/F0 at 10 µM; 4,000 compounds, 8.7% hits;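 active = calcium fluorescence ratio at least three times the spread of buffer wells, meaning a non-specific response in parental cells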
* marks the source's active call; other numbers are inactive results; i = inactive; x = not tested or not shown. Sampled rows, rich in hits. Any-hit rate of the full collection: about 4.5%.

SMILES	MrgX1 antag	MrgX1 PAM	RGS4 block	RGS4 act	MrgX1 agonist	PHOSPHO1 block	MrgX1 antag conf	HEK293 Ca flux	HEK293 Ca counter	HEK293 Ca cntr2
Cc1nn(-c2nnc(NC3CCCCC3)nn2)c(C)c1Br	-4.52*	i	i	i	i	-5.0	i	i	i	i
CN(C)CCCNS(=O)(=O)c1ccc(N2CCC(c3ccc(Cl)cc3)=N2)cc1	-13.5*	i	i	i	i	3.2	59.8%*	i	i	i
COc1cccc(C(=O)Nc2cccnc2)c1	-4.97*	i	i	i	i	-9.1	i	i	i	i
Cc1cc(/C=C2\SC(=S)N(C)C2=O)c(C)n1-c1ccc(O)cc1	-11.3*	i	i	i	i	28.1	i	i	i	i
Cc1cnc(NCCc2ccccc2)s1	i	i	i	i	i	x	x	x	x	x
COCCNC(=O)c1ccc(C)cc1C	-5.31*	i	i	i	i	29.9	72.9%*	i	i	i
C=CCn1c(-c2ccccc2OC)n[nH]c1=S	i	i	i	i	i	10.8	x	x	x	x
CCCCOc1ccc(C(O)(CCC)CCN2CCOCC2)cc1 (stereo not drawn)	i	i	i	i	i	-17.8	x	x	x	x
COc1cc(/C=C2\SC(=S)N(NC(=O)c3ccccc3OC)C2=O)ccc1O	i	i	i	i	i	42.2	x	x	x	x
CCOCCN(C(=O)c1ccccc1Cl)c1ccccc1	i	i	i	i	i	10.6	x	x	x	x
COc1ccc(C(O)C(CN2CCOCC2)c2ccccc2)cc1F (stereo not drawn)	-5.56*	i	i	i	i	16.6	i	i	i	i
Cc1cc(N2C(=O)CC(N3CCN(c4ccc(C(=O)c5cccs5)cc4)CC3)C2=O)no1 (stereo not drawn)	-5.04*	i	i	i	i	9.7	i	i	i	i
CCOC(=O)N1CCN(S(=O)(=O)c2c(C)nc3sccn3c2=O)CC1	i	i	i	i	i	29.3	x	x	x	x
CCCCC1=CC2=C(c3ccco3)C(=O)C(C)(OC(=O)c3ccc(OC)cc3)C(=O)C2=CN1C(CO)CO (stereo not drawn)	i	i	i	i	i	26.5	x	x	x	x
O=C(NC1CC1)c1cc2c(s1)-c1ccccc1OC2	-5.21*	i	i	i	i	-13.9	i	i	i	i
Fc1ccc(NC(=S)Nc2cccnc2)cc1Cl	-5.57*	i	i	i	i	32.3	i	i	i	i
COc1ccc(NC(=O)Cn2nnc(-c3ccccc3NC(=O)c3cccs3)n2)cc1	-7.04*	i	i	i	i	17.2	i	i	i	i
O=C(Nc1ccc(F)c(Cl)c1)Nc1cnccn1	-6.16*	i	i	i	i	19.2	i	i	i	i
O=C(Nc1ccc(Cl)cc1)c1cc2c(cc1O)[nH]c1ccccc12	-4.89*	i	i	i	i	38.1	54.0%*	i	i	i
Cc1ccc(C(=O)Nc2nccs2)cc1	-5.25*	i	i	i	i	15.0	i	i	i	i
CCCNC(=O)NNC(=O)c1ccc(F)cc1	i	i	i	i	i	12.4	x	x	x	x
O=C(Cn1c(NCCO)nc2ccccc21)NCC1CCCO1 (stereo not drawn)	-4.71*	i	i	i	i	18.8	i	i	i	i
Cc1ccc(C(=O)NC2CC3CCC(C2)N3Cc2ccco2)cc1 (stereo not drawn)	-7.81*	i	i	i	i	1.1	i	i	i	i
O=C1c2ccsc2SCCN1Cc1c(Cl)cccc1Cl	i	i	i	i	i	8.5	x	x	x	x
CSc1ccccc1OCc1cc(C(=O)N2CCN3CCCC3C2)no1 (stereo not drawn)	i	i	i	i	i	-6.3	x	x	x	x
SMILES	MrgX1 antag	MrgX1 PAM	RGS4 block	RGS4 act	MrgX1 agonist	PHOSPHO1 block	MrgX1 antag conf	HEK293 Ca flux	HEK293 Ca counter	HEK293 Ca cntr2
O=c1[nH][nH]c(-c2ccccc2)c1C=Nc1ccc(C(F)(F)F)cc1	i	i	i	i	i	31.7	x	x	x	x
COc1cccc(C(=O)Nc2cccc(-c3nnc(-c4ccco4)o3)c2)c1	-5.51*	i	i	i	i	11.3	59.6%*	i	i	i
CC(C)CC(NC(=O)c1cccs1)c1nnc(SCc2ccc(Cl)c(Cl)c2)n1C (stereo not drawn)	i	i	i	i	i	-11.4	x	x	x	x
CN1CCN(c2ccc(-c3ccnn3C(=O)Nc3ccccc3)cc2)CC1	-10.3*	i	i	i	i	49.6	i	i	i	i
Nc1ncc2c(n1)-c1ccccc1CC2	-4.82*	i	i	i	i	28.5	i	i	i	i
COCCN(C(=O)c1csnn1)C(C(=O)NC1CCCCC1)c1ccc(Cl)cc1 (stereo not drawn)	i	i	i	i	i	22.4	x	x	x	x
CCOc1ccccc1N(CC(=O)OC)S(C)(=O)=O	-6.16*	i	i	i	i	6.4	i	i	i	i
COc1cccc(-c2nc(NC3CCCC3)c3ccccc3n2)c1O	-5.07*	i	i	i	i	14.1	74.0%*	i	i	i
COc1ccc2sc(N(CCCN(C)C)C(=O)c3ccc(S(=O)(=O)N4CCc5ccccc5C4)cc3)nc2c1	i	i	i	i	i	x	x	x	x	x
O=C(Nc1nncs1)c1cc(S(=O)(=O)N2CCCCC2)ccc1Cl	i	i	i	i	i	22.8	x	x	x	x
O=S(=O)(Nc1ccc(O)c(NS(=O)(=O)c2ccccc2)c1)c1ccccc1	i	i	i	i	i	23.3	x	x	x	x
Cc1ccc2[nH]c(=O)c(C(c3nnnn3CC3CCCO3)N3CCc4ccccc4C3)cc2c1 (stereo not drawn)	i	i	i	i	i	-46.3	x	x	x	x
COc1ccc(-c2cc(-c3ccc(Cl)cc3)c(C#N)c(SCC(=O)O)n2)cc1	-5.86*	i	i	i	i	13.9	i	i	i	i
